From paper PMC6007853 (Biochemistry, 2018)
“Also recorded” adds a separate entry of the source. Like-named read-outs stand apart in the source and are kept apart here.

Experiments:
Kv1.4 = Kv1.4 (Homo sapiens, UniProt P22459); format: cell-based; conditions: for Kv1.4 / Kv channel inhibition (in words): highest concentrations tested; for τact / τinact: voltage step from −100 mV to 0 mV, double exponential fit
Procedure, shortened: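 Kv1.4 expressed under tetracycline induction in a CHO-K1 line and recorded by automated whole-cell voltage clamp. Voltage steps went from −100 mV to 0 mV. A double exponential was fitted to current rise and decay to obtain τact and τinact. Kd values were fitted from these, n = 9, SEM. IC50 came from the best fit of peak-current inhibition ± standard deviation of the parameter fit.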

[1] = tested on: Gramicidin A (gA) channel; experiment: Gramicidin A based fluorescence quench assay; format: biochemical; conditions: highest concentration tested
Procedure, shortened: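 ANTS was loaded into large unilamellar vesicles containing gramicidin A, and Tl+ was added to the suspension. Intravesicular ANTS quenching was followed over time, with nine individual repeats per trace. The initial quench rate gave the Tl+ influx rate. gA2 is the compound concentration that doubles that rate. Where gA2 was not obtained, the highest concentration tested is given.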

Chain of Kv1.4 (P22459 whole entry): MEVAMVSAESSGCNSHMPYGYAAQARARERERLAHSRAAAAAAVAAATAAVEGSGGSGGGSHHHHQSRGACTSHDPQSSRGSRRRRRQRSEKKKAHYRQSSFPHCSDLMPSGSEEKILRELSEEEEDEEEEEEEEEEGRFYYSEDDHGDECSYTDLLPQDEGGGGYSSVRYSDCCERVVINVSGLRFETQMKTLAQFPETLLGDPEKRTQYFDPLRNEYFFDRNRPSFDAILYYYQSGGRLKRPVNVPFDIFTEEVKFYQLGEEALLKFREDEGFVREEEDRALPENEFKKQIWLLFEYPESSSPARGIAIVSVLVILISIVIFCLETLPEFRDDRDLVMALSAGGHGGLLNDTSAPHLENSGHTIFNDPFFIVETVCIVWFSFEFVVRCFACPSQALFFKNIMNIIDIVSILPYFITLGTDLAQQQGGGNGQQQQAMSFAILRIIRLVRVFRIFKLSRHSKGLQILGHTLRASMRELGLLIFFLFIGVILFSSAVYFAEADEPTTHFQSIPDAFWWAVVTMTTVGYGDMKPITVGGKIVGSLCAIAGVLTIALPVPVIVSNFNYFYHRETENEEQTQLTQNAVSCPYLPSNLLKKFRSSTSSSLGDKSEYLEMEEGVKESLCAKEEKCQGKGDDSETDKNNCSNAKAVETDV

SMILES: NCCc1c(SSc2[nH]c3ccc(Br)cc3c2CCN)[nH]c2ccc(Br)cc12 [compound 8]
- Kv1.4 / Kv channel inhibition (in words) (Kv1.4): strongly inhibit
- gA assay activity / bilayer perturbation (in words) [1]: complete inactivity; also recorded: does not perturb bilayers

SMILES: Cc1ccc2c(CCN)c(SSc3[nH]c4cc(C)ccc4c3CCN)[nH]c2c1 [compound 7]
- Kv1.4 / Kv channel inhibition (in words) (Kv1.4): strongly inhibit

SMILES: NCCc1c(COCc2[nH]c3cc(Br)ccc3c2CCN)[nH]c2cc(Br)ccc12 [compound 14]
- Kv1.4 / Kv channel inhibition (in words) (Kv1.4): strongly inhibit
- IC50 (Kv1.4; read-out: IC50 (potency against Kv1.4)): 2700 nM

SMILES: NCCc1c(SSc2[nH]c3cc(Br)ccc3c2CCN)[nH]c2cc(Br)ccc12 [1a, 6-bromo-2-mercaptotryptamine dimer]
- τact (Kv1.4; 1.5 μM BrMT): 2.54 ± 0.02
- τinact (Kv1.4; 1.5 μM BrMT): 136.6 ± 0.6
- τact (Kv1.4; 3 μM BrMT): 3.17 ± 0.03
- τinact (Kv1.4; 3 μM BrMT): 181 ± 2
- τact (Kv1.4; 6 μM BrMT): 4.2 ± 0.4
- τinact (Kv1.4; 6 μM BrMT): 300 ± 20
- Kv1.4 / Kv channel inhibition (in words) (Kv1.4): strongly inhibit
